Measured values taken from ChEMBL document CHEMBL2086279, “Synthesis of novel Schiff base analogues of 4-amino-1,5-dimethyl-2-phenylpyrazol-3-one and their evaluation for antioxidant and anti-inflammatory activity” (Bioorg Med Chem, 2012).
Activity calls are given as the source filed them. The calls are words filed in the database; no cut-off is given here.

Experiments:
[1] = system: Radical scavenging activity; assay: Antioxidant activity assessed as DPPH free radical scavenging activity incubated for 30 mins; type: functional
Method in brief: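 Blois method, modified: 0.1 ml sample in ethanol (2.5–20 mg/mL) mixed with 4 ml 1.5 × 10^-5 M DPPH, kept dark at room temperature 30 min; absorbance at 520 nm used to calculate % radical scavenging.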

RAW264.7 [2] = assay: Cytotoxicity against mouse RAW264.7 cells assessed as change in cell viability at 6 ug/mL incubated for 24 hrs by MTT assay; type: cell-based; conditions: raw264.7, 24 h
Method in brief: (§1)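 RAW264.7 (passage ≤20, DMEM/10% FBS) seeded 5 × 10^4 cells/well, exposed to compound 24 h; MTT (5 mg/ml stock) added 4 h, formazan dissolved in 0.04 N HCl/isopropyl alcohol, OD read at 570 and 630 nm.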

RAW264.7 [3] = assay: Cytotoxicity against mouse RAW264.7 cells assessed as change in cell viability at 12 ug/mL incubated for 24 hrs by MTT assay; type: cell-based; conditions: raw264.7, 24 h; method in brief: as §1
RAW264.7 [4] = assay: Cytotoxicity against mouse RAW264.7 cells assessed as change in cell viability at 25 ug/mL incubated for 24 hrs by MTT assay; type: cell-based; conditions: raw264.7, 24 h; method in brief: as §1
RAW264.7 [5] = assay: Cytotoxicity against mouse RAW264.7 cells assessed as change in cell viability at 50 ug/mL incubated for 24 hrs by MTT assay; type: cell-based; conditions: raw264.7, 24 h; method in brief: as §1
RAW264.7 [6] = assay: Antiinflammatory activity in mouse RAW264.7 cells assessed as inhibition of LPS-induced nitric oxide production pre-treated for 30 mins before LPS stimulation measured 24 hrs post LPS challenge by Griess assay; type: functional, cell-based
Method in brief: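 LPS 200 ng/mL for 24 h after 30 min pretreatment at various concentrations; cells seeded 5 × 10^5/well overnight at 37 °C in DMEM/10% FBS. Nitrite in medium read with Griess reagent (1% sulfanilamide, 0.1% N-1-naphthylenediamine dihydrochloride, 2.5% phosphoric acid), 10 min, absorbance 570 nm, quantified against sodium nitrite standard curve.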

RAW264.7 [7] = assay: Inhibition of iNOS mRNA expression in mouse RAW264.7 cells pre-treated for 30 mins before LPS stimulation measured 24 hrs post LPS challenge by RT-PCR; type: functional, cell-based
Method in brief: (§2)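 Cells pretreated with compound 30 min, then LPS 200 ng/mL for 24 h; total RNA extracted with TRIzol, quality checked by 260/280 absorbance; iNOS and COX-2 mRNA assessed by RT-PCR with gene-specific primers.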

RAW264.7 [8] = assay: Inhibition of COX2 mRNA expression in mouse RAW264.7 cells at 50 ug/mL pre-treated for 30 mins before LPS stimulation measured 24 hrs post LPS challenge by RT-PCR; type: functional, cell-based; method in brief: as §2
[9] = Solubility in DMSO; type: physicochemical

IC50 [1] [µM] | SMILES | also measured
34.5 | Cc1c(/N=C/c2ccccc2C=O)c(=O)n(-c2ccccc2)n1C | 
18.8 | Cc1c(/N=C/c2ccc(O)cc2)c(=O)n(-c2ccccc2)n1C | 
2.5 | Cc1c(/N=C/c2ccc(O)cc2O)c(=O)n(-c2ccccc2)n1C | 
7.27 | COc1ccc(/C=N/c2c(C)n(C)n(-c3ccccc3)c2=O)cc1OC | 
3.14 | Cc1c(/N=C/c2ccccc2/C=N/c2c(C)n(C)n(-c3ccccc3)c2=O)c(=O)n(-c2ccccc2)n1C | 
14.5 | COc1ccc(/C=N/c2c(C)n(C)n(-c3ccccc3)c2=O)c(OC)c1 | 
15.3 | COc1ccc(/C=N/c2c(C)n(C)n(-c3ccccc3)c2=O)cc1 | 
5.22 | COc1ccc(/C=N/c2c(C)n(C)n(-c3ccccc3)c2=O)cc1C | 
0.93 | Cc1c(/N=C/c2ccc(O)c(O)c2)c(=O)n(-c2ccccc2)n1C | Activity (RAW264.7 [2]): Non-toxic; Activity (RAW264.7 [3]): Non-toxic; Activity (RAW264.7 [4]): Non-toxic; Activity (RAW264.7 [5]): Non-toxic; Activity (RAW264.7 [6]): Dose-dependent effect; inhibition (RAW264.7 [7]): Dose-dependent effect; inhibition (RAW264.7 [8]): Active
0.41 | O=C1O[C@H]([C@@H](O)CO)C(O)=C1O [ASCORBIC ACID] | 
31.7 | Cc1c(/N=C/c2ccc(Cl)cc2)c(=O)n(-c2ccccc2)n1C | 
0.44 | Cc1c(/N=C/c2c(O)cc(O)cc2O)c(=O)n(-c2ccccc2)n1C | solubility [9]: Insoluble
1.66 | COc1cc(/C=N/c2c(C)n(C)n(-c3ccccc3)c2=O)cc(OC)c1O | 
31.3 | Cc1c(/N=C/c2ccccc2)c(=O)n(-c2ccccc2)n1C | 
